The target of series [1] is Cyclin-dependent kinase 5/CDK5 activator 1 (Homo sapiens, UniProt Q00535). In words: Inhibition of CDK5/p35 (unknown origin). Format: protein-complex assay. Summed up: (§1)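 Kinase panel: 200 kinases were first screened at 1 μM inhibitor for percent inhibition. Those above 50% inhibition were then titrated for IC50. MgATP was fixed at the Km(app) determined for each enzyme.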

A short description of series [2]: Inhibition of CaMK II (unknown origin). Details: species or system Homo sapiens.
The nature of series [3]: Cmax in chronic SCW-induced arthritis Lewis rat model plasma at ED80 concentration. Format: ADME, cell-free. Summed up: (§2)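 Female Lewis rats (125-140 g) received a single i.p. streptococcal cell wall injection. Animals showing the acute phase were pooled, 4-8 per group over three experiments. Dosing was oral gavage b.i.d., days 10-21, in methylcellulose-Tween-20 vehicle. Hind paw volume was read by displacement plethysmometer on day 21, as % inhibition of swelling. Plasma was sampled up to 11 h after the last dose, 3 rats per dose. ED values came from fitted curves.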

Series [4] is described as follows: Cmax in chronic SCW-induced arthritis Lewis rat model plasma at ED50 concentration. Format: ADME, cell-free. In short, it runs like this: as §2
The target of series [5] is T1, Serine/threonine-protein kinase 17A (Homo sapiens, UniProt Q9UEE5).
T1 sequence (Q9UEE5 whole entry): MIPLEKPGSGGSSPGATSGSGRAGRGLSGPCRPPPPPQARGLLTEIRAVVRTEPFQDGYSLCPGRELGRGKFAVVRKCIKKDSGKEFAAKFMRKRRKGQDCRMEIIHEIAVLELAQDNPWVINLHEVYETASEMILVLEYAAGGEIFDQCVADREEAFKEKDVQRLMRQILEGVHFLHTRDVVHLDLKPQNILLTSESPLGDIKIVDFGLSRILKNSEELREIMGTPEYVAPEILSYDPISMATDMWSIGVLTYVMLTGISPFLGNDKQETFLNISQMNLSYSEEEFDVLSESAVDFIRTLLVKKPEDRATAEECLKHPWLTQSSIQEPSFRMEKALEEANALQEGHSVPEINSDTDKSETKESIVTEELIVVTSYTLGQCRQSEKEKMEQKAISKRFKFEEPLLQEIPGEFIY
The series is described as follows: Inhibition of DRAK1 (unknown origin). Summed up: as §1

Series [6] in a line: Antiinflammatory activity in human PBMC cells assessed as inhibition of LPS induced IL-8 production preincubated for 1 hr followed by LPS stimulation and measured after 16 hrs by MSD analysis. Format: functional, cell-based. In short, it runs like this:
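Human PBMCs were pretreated with compound for 1 h (<1% DMSO final), then stimulated with LPS 100 ng/ml at 37°C. Cytokines in culture media were read by MSD 4-plex: TNFα at 4 h; IL-1β, IL-6 and IL-8 at 16 h. Data are means ±S.E.M. of two independent experiments in duplicate, three donors. IC50 by 4-parameter nonlinear regression.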

A short description of series [7]: Cytotoxicity against human PBMC cells assessed as reduction in cell viability at upto 20 uM. It is filed as toxicity, cell-based.
Series [8] is described as follows: Plasma concentration in po dosed LPS-induced Lewis rat model at ED80 concentration measured after 5.5 hrs of initial dose by LC-MS/MS analysis. Format: ADME, organism-based. In short, it runs like this:
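Male Lewis rats (225-250 g, 5 per group) were fasted 18 h, then dosed orally at 0.2-60 mg/kg as a suspension in 0.5% methylcellulose/0.025% Tween 20. LPS 1 mg/kg was given i.v. 4 h later. Blood was taken by cardiac puncture 90 min after LPS. Serum TNFα was read by ELISA and drug by LC-MS/MS, three independent experiments. 4-parameter fit. Unbound values were corrected with measured rat plasma protein binding.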

Series [9] has as its target T2, Serine/threonine-protein kinase BRSK1 (Homo sapiens, UniProt Q8TDC3).
T2 sequence (Q8TDC3 whole entry): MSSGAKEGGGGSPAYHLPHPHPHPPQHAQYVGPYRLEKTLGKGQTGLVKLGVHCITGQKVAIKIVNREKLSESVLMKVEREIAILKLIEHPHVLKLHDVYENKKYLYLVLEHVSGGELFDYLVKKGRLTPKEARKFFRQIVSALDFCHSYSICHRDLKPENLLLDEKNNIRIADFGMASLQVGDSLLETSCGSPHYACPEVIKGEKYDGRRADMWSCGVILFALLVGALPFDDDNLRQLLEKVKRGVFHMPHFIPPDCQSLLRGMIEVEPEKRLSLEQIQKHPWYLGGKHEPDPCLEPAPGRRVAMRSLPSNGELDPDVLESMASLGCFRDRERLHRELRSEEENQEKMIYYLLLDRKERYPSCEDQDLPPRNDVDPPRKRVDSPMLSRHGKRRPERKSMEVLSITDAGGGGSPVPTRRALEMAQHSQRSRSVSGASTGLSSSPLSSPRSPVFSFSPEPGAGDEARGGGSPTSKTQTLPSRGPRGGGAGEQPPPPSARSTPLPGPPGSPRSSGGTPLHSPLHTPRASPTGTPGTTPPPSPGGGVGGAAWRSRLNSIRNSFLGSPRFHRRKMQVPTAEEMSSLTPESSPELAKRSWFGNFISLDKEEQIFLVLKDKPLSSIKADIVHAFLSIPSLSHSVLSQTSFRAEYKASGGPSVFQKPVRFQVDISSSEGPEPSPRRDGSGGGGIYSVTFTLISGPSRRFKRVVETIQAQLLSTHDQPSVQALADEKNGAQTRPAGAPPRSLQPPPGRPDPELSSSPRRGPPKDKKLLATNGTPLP
The series is described as follows: Inhibition of BrSK1 (unknown origin). In short, it runs like this: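 Selectivity profiling began with a 200-kinase screen at 1 μM compound; kinases above 50% inhibition were then titrated for IC50. MgATP was fixed at each enzyme's Km(app). Buffer was 20 mM HEPES pH 7.5 with 10 mM MgCl2, 1 mM DTT, 0.01% BSA and 0.0005% Tween-20. Endpoint reactions were stopped in the linear phase with 30 mM EDTA.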

Chain of Cyclin-dependent kinase 5/CDK5 activator 1 (Q00535 whole entry): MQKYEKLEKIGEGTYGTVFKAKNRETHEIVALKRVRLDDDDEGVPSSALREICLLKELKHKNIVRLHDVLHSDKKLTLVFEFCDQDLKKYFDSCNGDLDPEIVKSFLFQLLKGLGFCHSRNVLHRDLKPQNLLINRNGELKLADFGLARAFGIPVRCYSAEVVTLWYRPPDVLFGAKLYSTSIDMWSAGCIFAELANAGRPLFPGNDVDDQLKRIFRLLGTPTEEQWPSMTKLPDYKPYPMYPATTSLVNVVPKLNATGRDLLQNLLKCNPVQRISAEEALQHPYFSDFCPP
Chain of Cyclin-dependent kinase 5/CDK5 activator 1 (Q15078 whole entry, further chain): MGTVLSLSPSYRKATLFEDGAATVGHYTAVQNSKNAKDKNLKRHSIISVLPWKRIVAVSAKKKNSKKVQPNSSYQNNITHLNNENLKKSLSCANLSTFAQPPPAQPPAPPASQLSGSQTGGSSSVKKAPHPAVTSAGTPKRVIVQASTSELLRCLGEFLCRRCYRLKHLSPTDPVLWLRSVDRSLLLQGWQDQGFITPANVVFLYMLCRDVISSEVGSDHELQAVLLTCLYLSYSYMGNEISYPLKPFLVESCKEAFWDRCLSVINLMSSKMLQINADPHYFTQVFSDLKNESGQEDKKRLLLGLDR

For `Cc1ccc(-c2ccc3c(ccc4sc5c(c43)NC[C@@H](C)NC5=O)n2)cn1`, the 50% inhibitory concentration (IC50) came to 0.902 µM in [1]; 0.07 µM in series [2]; 0.071 µM in series [5]; 2.59 µM in [6]; 0.187 µM in series [9]. Further, the Cmax in series [3] stood at 28 µM; in series [4], 11 µM. Besides, the Activity entry in [7] was “Non-Toxic”. The concentration at 5.5 h in series [8] amounted to 4.2 µM.

By IC50 is commonly meant the concentration needed to halve the response being measured. One may read the Cmax as the peak of the concentration-time curve.

The record behind these values is ChEMBL document CHEMBL5678801, “A benzothiophene inhibitor of mitogen-activated protein kinase-activated protein kinase 2 inhibits tumor necrosis factor alpha production and has oral anti-inflammatory efficacy in acute and chronic models of inflammation” (J Pharmacol Exp Ther, 2010).
